Screens (PubChem)
697 NFkB inh: lowers PMA/ionomycin-induced NF-kB signal in 697 B cells | hit rate 0.33% among 330,000 | inhibition, % at 4 µM | 697 B-cell NF-kB luciferase reporter, 16 h; in the data active means inhibition above about 35%
MPTP inh: blocks calcium-induced mitochondrial swelling. hit rate 1.4% among 360,000. isolated mouse mitochondria, Ca2+ swelling absorbance, 30 min. inhibition, % at 10 µM;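 active means inhibition of 50% or more, scaled per plate between neutral and stimulator controls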;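 further: 0% = DMSO wells given calcium and 100% = 1 mM EGTA wells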
Jurkat NFkB inh: inhibitors of the PMA/ionomycin-induced NF-kB reporter in Jurkat cells; PMA/ionomycin-induced NF-kB luciferase reporter, luminescence; inhibition, % at 4 µM; hit rate 0.53% among 330,000; in the data active means inhibition above about 50%
NR2E3 ag-1: agonists of human nuclear receptor NR2E3; Q9Y5X4; GST-NR2E3/biotin-RetCOR TR-FRET, 1536-well; inhibition of corepressor binding, % at 4.78 µM; hit rate 0.12% among 320,000; AID 2300;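 active means percent inhibition above the cutoff of mean plus 3 SD of all tested compounds, set per screening campaign, cut at about 20% in these data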;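 further: 0% = DMSO wells and 100% = biotin wells as full block of FRET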
Target sequence (Q9Y5X4 whole entry, looked up): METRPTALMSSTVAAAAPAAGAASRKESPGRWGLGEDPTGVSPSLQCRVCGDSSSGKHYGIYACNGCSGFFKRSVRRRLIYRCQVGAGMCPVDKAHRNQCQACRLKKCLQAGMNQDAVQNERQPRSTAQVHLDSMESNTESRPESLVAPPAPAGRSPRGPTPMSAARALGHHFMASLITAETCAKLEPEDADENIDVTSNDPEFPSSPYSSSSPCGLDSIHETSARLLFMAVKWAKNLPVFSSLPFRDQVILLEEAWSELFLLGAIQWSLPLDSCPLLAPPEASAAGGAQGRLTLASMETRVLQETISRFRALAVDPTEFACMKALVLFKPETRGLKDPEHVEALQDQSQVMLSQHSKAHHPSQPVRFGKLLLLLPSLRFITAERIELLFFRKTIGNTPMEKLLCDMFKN
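System: GST-tagged NR2E3 plus biotinylated RetCOR corepressor; Amount: 1.35 nM GST-tagged NR2E3 final; Dosing: single nominal compound dose of 4.8 µM; Schedule: 5 h incubation at 4 °C; Technique: TR-FRET with europium anti-GST and streptavidin-D2, 340 nm excitation; Controls: biotin wells as high control, 0.6% DMSO wells as low control.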
NR2E3 ag-2: activates human NR2E3 receptor; hit rate 0.35% among 360,000; inhibition of corepressor binding, % at 3.98 µM; AID 602229; Q9Y5X4; CHO-S Gal4-NCOR/VP16-NR2E3 two-hybrid, luciferase;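 active means inhibition above the mean of all tested compounds plus 3 SD, cut at about 70% in these data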;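 further: 0% = DMSO with NR2E3 transfected cells and 100% = cells lacking NR2E3 construct; higher means lower luciferase signal from less NR2E3 corepressor binding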
aDG glyco act: increases alpha dystroglycan glycosylation. Pro5-aDG cells, alpha-DG glycosylation AlphaScreen (IIH6); 0% Pro5, 100% B10-LARGE cell signal. activation, % at 10 µM. hit rate 0.22% among 360,000. AID 624168;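 active means activation of at least 8% versus controls, or a plate z-score of at least 8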;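 further: Pro5 are CHO cells carrying HIG-tagged alpha-DG that lacks glycosylation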
697 NFkB conf: lowers PMA/ionomycin-induced NF-kB signal in 697 B cells; shares compounds with 697 NFkB inh; hit rate 35% among 2,000; AID 449746; 697 B-cell NF-kB luciferase, 16 h; inhibition, % at 4 µM; in the data active means inhibition mostly above about 28%, no sharp cut-off; inactive means mostly below about 22%
An asterisk follows results filed as active; i = inactive; . = no result shown; ! = repeats disagree. This is a sample that favours compounds with a hit; in the whole collection about 2.4% have one here.

SMILES | 697 NFkB inh | MPTP inh | Jurkat NFkB inh | NR2E3 ag-1 | NR2E3 ag-2 | aDG glyco act | 697 NFkB conf
Cc1nn(CC(=O)c2ccc3c(c2)OCCO3)c(=O)c(C#N)c1C | 7.8 | -0.8 | 14.7 | . | -42.0 | 0.0 | .
Cc1ccc(O)c(NC(=S)NC(=O)/C=C/c2ccccc2)c1 | -57.1 | 1.8 | -29.9 | 0.3 | -42.1 | 0.1 | .
COc1ccc2sc(N(CCCN(C)C)C(=O)c3nc4ccccc4s3)nc2c1 | 7.5 | 2.9 | -14.3 | 0.0 | -20.2 | 0.1 | .
NC(=O)c1c(NC(NC(=O)c2ccco2)(C(F)(F)F)C(F)(F)F)sc2c1CCCC2 | 38.9* | -4.5 | 11.3 | -1.7 | -52.6 | 0.0 | 6.7
CCOc1ccc(/C=C2\SC(=S)N(CCCC(=O)NCCCN3CCOCC3)C2=O)cc1 | 37.8* | -0.5 | 10.7 | -0.7 | 9.3 | 0.5 | 51.6*
COc1ccc(CNC(=O)C(=O)NCCCn2ccnc2)cc1 | 37.5* | 0.3 | 0.2 | -4.5 | 0.2 | -0.2 | 19.6
O=C(NNC(=O)C12CC3CC(CC(C3)C1)C2)c1cccc(O)c1 | 43.9* | -0.6 | 7.3 | 0.1 | 3.8 | 0.2 | 45.4*
CN(C(=O)c1cccc(NC(=O)Cc2ccc(NC(=O)C3CCCN(C(=O)c4ccccc4)C3)cc2)c1)C1CCCC1 (stereo not given) | . | 0.3 | . | . | -2.6 | 0.1 | .
CCCC(=O)Nc1ccc(Sc2ccc([N+](=O)[O-])cc2)cc1 | 41.4* | 7.9 | 41.3 | 3.3 | 24.0 | 1.5 | 35.0*
CCc1cc(C(=O)OCC(=O)N2CCC(c3ccccc3)=N2)sc1C | 11.3 | -0.2 | -9.4 | -2.7 | -23.6 | 0.1 | .
CCc1ccc(/C=C2\SC(=S)N(CCCC(=O)NCCCN3CCOCC3)C2=O)cc1 | . | 1.1 | . | . | 18.9 | 0.3 | .
COc1ccc(CC(=O)Nc2ccc(S(=O)(=O)N3CCC(C)CC3)cc2)c(OC)c1 | 1.5 | -0.5 | 6.4 | 0.2 | 14.5 | 0.0 | .
CCOc1cc(C(=O)NN=C2CCCC2)cc(OCC)c1OCC | 25.7 | -0.6 | 8.9 | 0.2 | 25.8 | 0.0 | .
CCNC(=O)NC(=O)CSc1ccc(S(=O)(=O)N2CCCCC2)cn1 | -13.0 | 0.2 | -0.1 | -1.3 | -7.8 | 0.0 | .
Cc1oc(-c2ccc(-c3ccccc3)cc2)nc1CN(CCO)C(C)C | -477.9 | 2.3 | -66.6 | 5.4 | -180.2 | 0.0 | -499.4
CCN1C(=O)c2cccc3c(S(=O)(=O)Nc4ccncc4)ccc1c23 | 37.3* | -0.3 | -1.1 | 2.6 | 0.6 | -0.2 | 9.6
NS(=O)(=O)c1cc(C(=O)OCC(=O)Nc2ccc3c(c2)OCO3)ccc1Cl | 12.8 | -0.5 | -10.6 | . | 10.1 | 0.0 | .
O=C(NNC(=O)C12CC3CC(CC(C3)C1)C2)c1ccccc1O | 9.9 | -2.0 | -0.8 | 1.6 | -38.0 | 0.8 | .
Cc1cccc(N/C=C/C(=O)c2ccc(Cl)cc2)c1 | -154.0 | -0.4 | -136.4 | -0.3 | -107.4 | -0.1 | .
CNC(=O)c1cc(Nc2nnc(-c3ccc(O)cc3)c3ccccc23)ccc1OC | 35.4* | -1.6 | 8.3 | -2.1 | -44.0 | -0.5 | 28.9*
O=C1CC(c2ccc3c(c2)OCO3)CN1 (stereo not given) | 38.3* | 23.0 | 24.1 | -1.9 | -21.0 | -0.1 | 11.8
CCOC(=O)c1cnc(SC)nc1Sc1ccccc1Cl | 11.6 | 3.0 | -4.2 | 1.7 | -17.8 | -0.1 | .
CCCCNc1ncnc2c1cnn2-c1ccc(Cl)cc1 | -307.9 | 0.1 | -24.8 | -0.4 | -158.3 | -0.1 | -324.4
CN(Cc1ccco1)C(=O)Cn1cc(S(=O)(=O)N2CCCC2)c(S(=O)(=O)N2CCCC2)c1 | -5.4 | -2.2 | 7.3 | 1.4 | -28.3 | -0.1 | .
COc1ccc2c(c1OC)C(=O)OC2Nc1ccccn1 (stereo not given) | 35.5* | -1.7 | 22.6 | 2.1 | -13.3 | -0.2 | 5.8
SMILES | 697 NFkB inh | MPTP inh | Jurkat NFkB inh | NR2E3 ag-1 | NR2E3 ag-2 | aDG glyco act | 697 NFkB conf
COc1cccc(CN(C)CC(=O)Nc2ccccc2C(=O)NC2CC2)c1 | 23.7 | -2.7 | 11.4 | 1.0 | -19.6 | 0.0 | .
COc1ccc(-c2noc(N3CCC(C(=O)Nc4cccc(OC)c4)CC3)n2)cc1 | 42.3* | -0.2 | 20.0 | -0.8 | -37.7 | -0.2 | 34.5*
N#Cc1c(-c2cccs2)cc(-c2cccnc2)nc1N | 13.5 | -0.9 | -7.7 | 0.9 | -0.8 | 0.7 | .
COC(=O)C1=C[C@@H](C(=O)OC)C2C3=C(C(=O)C24CCCCC4)[C@H](C)n2c(=O)n(-c4ccccc4)c(=O)n2[C@@H]3C1 (stereo not given in full) | 38.1* | -1.8 | 5.7 | -1.1 | -12.6 | -0.2 | 13.8
CCC(CC)NC(=O)CN(c1ccccc1OC)S(=O)(=O)c1cccs1 | 14.6 | 0.6 | 4.0 | -3.7 | -5.5 | 0.0 | .
Cc1ccc(-c2cccc(C3CC=CC4C3C(=O)N(Cc3ccccc3)C4c3ccc(C(F)(F)F)cc3)c2)cc1 (stereo not given) | -37.0 | -0.9 | 19.6 | 1.0 | 7.0 | 0.0 | .
COc1ccc(-c2nn(C)c(=O)c3ccccc23)cc1NS(C)(=O)=O | 38.2* | -0.4 | -8.8 | 1.4 | -6.1 | -0.5 | 32.3*
CCCCC(=O)NC(c1ccc(OC)cc1)c1ccc2cccnc2c1O (stereo not given) | . | 2.5 | . | . | -8.1 | 0.1 | .
CCOc1ccc(S(=O)(=O)NCCC(=O)NCc2cccnc2)cc1 | -2.0 | -3.6 | 10.9 | -3.6 | 8.0 | 0.0 | .
S=C(NCc1ccccc1)N1CCN(c2ccccc2)CC1 | 1.4 | -1.6 | -3.3 | 1.9 | 8.6 | 0.5 | .
CCc1cc(C(=O)N2CCc3c([nH]c4ccccc34)C2c2ccc(OC)cc2F)no1 (stereo not given) | i | 0.5 | -1.9 | -3.4 | -52.8 | -0.2 | -48.1
COc1cccc(CN(CC(=O)NCc2ccccc2)S(=O)(=O)CCl)c1 | -12.1 | -1.3 | -9.9 | 1.2 | -30.1 | 0.0 | .
CCOc1cc(/C=N/NC(=O)c2ccc(NC(=O)C3CC3)cc2)ccc1O | 38.5* | -1.0 | 22.0 | 1.1 | 6.8 | -0.2 | 19.3
O=C(CSc1nnc2ccccn12)c1ccc(Cl)cc1 | 8.3 | 0.3 | 4.3 | -1.0 | -9.9 | 0.3 | .
O=C(CN1CCc2ccccc2C1)Nc1ccccc1C(=O)NC1CC1 | 3.2 | -0.4 | 2.9 | 3.6 | 7.0 | -0.7 | .
O=C(N/N=C\c1ccc(F)cc1)c1ccc(Cn2cc(Br)c([N+](=O)[O-])n2)o1 | 37.4* | -0.6 | 6.3 | -2.8 | -27.1 | 0.1 | 15.1
Cc1cc(CNC(=O)Cc2ccc(F)cc2)c2ccccc2n1 | 10.0 | 0.6 | 18.7 | -2.7 | -23.1 | 0.2 | .
COc1ccc(NC(=O)c2cc3c(Cl)nc4ccccc4c3s2)cc1OC | 43.6* | 7.4 | 10.7 | 1.9 | -18.3 | 0.2 | 39.2*
CCc1ccc(C2CC3C(CN2S(=O)(=O)c2ccc(C)cc2)[C@@H](O)C[C@@H](c2ccc(CC)cc2)N3S(=O)(=O)c2ccc(C)cc2)cc1 (stereo not given in full) | . | -0.1 | . | . | . | 0.1 | .
OCC[C@H]1C[C@H](O)[C@@H](O)[C@@]2(Cc3ccccc3O2)O1 | 17.5 | -0.3 | 14.7 | 1.3 | 3.3 | -0.1 | .
Cc1ccc(S(=O)(=O)NC(=NC2CCCCC2)c2ccccc2)cc1 | 15.9 | -0.3 | 2.0 | 6.1 | 3.2 | -0.1 | .
Cc1ccc(OCc2ccc(C(=O)N3CCOCC3)cc2)cc1C | -87.4 | -1.2 | -71.4 | 2.0 | -97.0 | 0.3 | .
